In the library only some 2.6% were active in any assay of this set; here they are far more common.
FGF22 binding – FGF22 (human) thermal shift binding; actives 1.5% (n = 340,000); activity (Tm shift, normalised), % at 9.99 µM; recombinant FGF22 thermal shift, SYPRO orange fluorescence; percent of sucrose octasulfate shift, DMSO zero;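 active = mean Tm shift, scaled 0 neutral to 100 positive control, at about 1.3% or above, every replicate too, limit read from the data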
Target sequence (Q9HCT0 whole entry, looked up): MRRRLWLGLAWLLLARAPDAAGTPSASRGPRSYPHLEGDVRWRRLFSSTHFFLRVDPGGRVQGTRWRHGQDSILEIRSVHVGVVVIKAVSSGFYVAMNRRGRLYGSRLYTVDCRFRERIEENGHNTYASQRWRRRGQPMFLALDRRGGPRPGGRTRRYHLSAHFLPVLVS
UCH37 DUB inh – human UCH37 deubiquitinating enzyme inhibition; purified proteasome/UCH37, Ub-AMC cleavage fluorescence; inhibition, % (no concentration beside the values); actives 0.33% (n = 330,000);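 active = mean inhibition over replicate wells above about 20%, limit read from the data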
Target sequence (Q9Y5K5 whole entry, looked up): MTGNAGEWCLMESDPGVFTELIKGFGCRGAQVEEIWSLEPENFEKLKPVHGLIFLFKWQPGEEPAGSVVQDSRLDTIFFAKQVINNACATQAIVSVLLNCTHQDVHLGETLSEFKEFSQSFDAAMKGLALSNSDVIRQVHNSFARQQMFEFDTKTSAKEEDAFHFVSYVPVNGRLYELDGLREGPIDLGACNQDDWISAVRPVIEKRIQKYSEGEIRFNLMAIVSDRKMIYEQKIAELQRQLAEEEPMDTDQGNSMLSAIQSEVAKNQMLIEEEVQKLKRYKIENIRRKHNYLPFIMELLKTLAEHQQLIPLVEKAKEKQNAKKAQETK
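system = Proteasome-associated human UCH37 deubiquitinase | amount = 0.15 nM proteasome as dispensed | medium = pH 7.4 Tris-HCl (50 mM) with ovalbumin, ATP-MgCl2, DTT | incubation = 30 min preincubation with enzyme, 25 min cleavage at room temperature | detection = AMC fluorescence 355/460 nm | read-out basis = percent inhibition | controls = no-proteasome and no-compound wells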
SIRT5 block – inhibitors of human sirtuin-5 desuccinylase | Q9NXA8 | Purified SirT5, succinyl-peptide AMC, trypsin-coupled fluorescence | inhibition, % at 15 µM | actives 1.1% (n = 330,000); in the data active = inhibition above about 15%
Casp6 inh – blocks human caspase-6 cleavage activity. P55212. purified caspase-6, Z-VEID-R110 cleavage fluorescence. inhibition, % at 12.5 µM. actives 0.53% (n = 350,000);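 active = mean inhibition across replicates at least about 35%, with every replicate also reaching that limit, limit read from the data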
NSD2 inh – blocks human histone methyltransferase NSD2. inhibition, % at 12.5 µM. AID 743445. NSD2 peptide methylation, AlphaScreen, 120 min. actives 0.54% (n = 310,000); in the data active = inhibition above about 50%
Numbers stand for hits; 0 = inactive; - = no result given; ! = not confirmed by another sample.

SMILES	FGF22 binding	UCH37 DUB inh	SIRT5 block	Casp6 inh	NSD2 inh
CN(C)CC(=O)N[C@@H]1CC[C@@H](CCNC(=O)Nc2ccc(C(F)(F)F)cc2)O[C@@H]1CO	0	-	16.8	0	-
COCC(=O)N1[C@@H](CO)[C@@H](c2ccccc2)C12CN(C(=O)c1ccccc1)C2	0	-	0	0	-
Cc1ccc(CN(C)C[C@@H]2OCc3cn(nn3)CCCC(=O)N([C@H](C)CO)C[C@H]2C)cc1	-	-	0	-	-
CC(C)CC(=O)Nc1ccc(-c2nc3ccccc3c(=O)o2)cc1	-	0	-	-	0
C[C@@H]1CN([C@@H](C)CO)C(=O)c2cc(N(C)C)ccc2O[C@@H](C)CCCCO[C@@H]1CN(C)C(=O)Nc1ccccc1	0	-	16.0	0	-
ON=Cc1ccccc1Oc1ccccc1	-	0	-	-	-
C[C@H](CO)N1C[C@H](C)[C@@H](CN(C)Cc2ccccc2)Oc2ccc(N(C)C)cc2C1=O	0	-	21	0	-
CCNC(=O)[C@@H]1[C@@H](CO)[C@@H]2Cn3c(ccc(-c4ccc(F)cc4)c3=O)[C@@H]2N1C(=O)Cc1cccnc1	0	-	0	0	-
CCNC(=O)[C@H]1[C@H](CO)[C@H]2Cn3c(ccc(-c4ccccc4)c3=O)[C@@H]1N2C(=O)CC1CC1	-	-	0	0	-
CN(c1ccc(OCC(=O)Nc2ccc(S(N)(=O)=O)cc2)cc1)S(=O)(=O)c1ccc(F)cc1	0	0	0	0	0
O=C(NCC[C@H]1CC[C@H](NC(=O)c2ccccc2F)[C@@H](CO)O1)c1ccc2c(c1)OCO2	0	-	0	0	-
S=c1[nH]nc(-c2ccc(Cl)cc2)n1N=Cc1ccco1	-	0	-	-	-
Cc1ccc(S(=O)(=O)Nc2ccc3c(c2)C(=O)N([C@@H](C)CO)C[C@H](C)[C@@H](CN(C)C(=O)NC(C)C)OCCCC[C@H](C)O3)cc1	0	-	0	0	-
O=C(Cc1ccc([N+](=O)[O-])cc1)Nc1cccc(C(F)(F)F)c1	44	0	0	0	0
COc1ccc(NC(=O)Nc2ccc3c(c2)C(=O)N([C@@H](C)CO)C[C@@H](C)[C@@H](CN(C)C(=O)Nc2ccc(C(F)(F)F)cc2)OCCCC[C@@H](C)O3)cc1	0	-	0	0	-
C[C@@H]1CN([C@@H](C)CO)C(=O)c2cc(-c3cccc(F)c3)cnc2O[C@@H]1CN(C)Cc1ccncc1	0	-	20.9	0	-
COc1ccc(NC(=O)N(C)C[C@H]2Oc3c(NC(=O)c4cnccn4)cccc3C(=O)N([C@@H](C)CO)C[C@@H]2C)cc1	0	-	0	0	-
O=C(N/N=C/c1oc(O)c2ccccc12)c1ccccc1	44	-	0	0	0
CN(C)CC(=O)Nc1ccc2c(c1)[C@H]1C[C@@H](CC(=O)NCc3ccc(Cl)cc3)O[C@H](CO)[C@H]1O2	0	-	0	0	-
CN(NS(=O)(=O)c1ccc(Cl)cc1)c1nc(C(F)(F)F)nc2ccccc12	44	0	0	0	0
COc1ccc(N(CC(=O)NCc2ccccc2)S(=O)(=O)c2c(C)noc2C)cc1	-	0	-	-	0
Cc1ccc(N2CCN(C(=S)Nc3ccccc3)CC2)cc1	43.0	0	0	0	0
C[C@@H]1CN([C@@H](C)CO)C(=O)c2cc(NC(=O)C3CCCCC3)ccc2O[C@@H]1CN(C)C	0	-	0	0	-
O=C(c1ccc(-n2nc(C(F)(F)F)c3c2CCCC3)cc1)N1CCOCC1	43.3	0	0	0	0
Cc1ccc(S(=O)(=O)Nc2ccc3c(c2)C(=O)N([C@@H](C)CO)C[C@H](C)[C@@H](CN(C)C(=O)Nc2ccc(C(F)(F)F)cc2)OCCCC[C@H](C)O3)cc1	0	-	16.9	0	-
SMILES	FGF22 binding	UCH37 DUB inh	SIRT5 block	Casp6 inh	NSD2 inh
CN(C(=O)c1cccc(N2C(=O)C3C4C=CC(C4)C3C2=O)c1)C1CCCCC1 (stereo not drawn)	0	0	0	0	0
CCC(=O)N[C@H]1CC[C@@H](CCNC(=O)Nc2ccc(C(F)(F)F)cc2)O[C@H]1CO	0	-	0	0	-
COC1(OC)N=C(N)C2(C#N)C(c3ccc(C)cc3)C12C#N (stereo not drawn)	-	0	-	-	0
O=C(NCc1cc(C(F)(F)F)cc(C(F)(F)F)c1)C1CC(c2ccc(C(F)(F)F)cc2)=NO1 (stereo not drawn)	41	0	0	0	-
CC1CC2C(C(O)CC3(C)C2CCC3(O)C(=O)CO)C2(C)C=CC(=O)C=C12 (stereo not drawn)	0	0	34.7	0	0
FC(F)Oc1ccc(NC(=S)N2CCN(Cc3ccccc3)CC2)cc1	44.4	0	0	0	0
Cc1ccc(NC(=O)C2CCCN(S(=O)(=O)c3cnc[nH]3)C2)c(Br)c1 (stereo not drawn)	0	0	-	0	-
C[C@@H]1CN([C@@H](C)CO)C(=O)c2cc(-c3cccc(F)c3)cnc2O[C@H]1CN(C)Cc1ccncc1	0	-	0	0	-
CCOc1ccc(CCNS(=O)(=O)c2cn(C)cn2)cc1OCC	0	0	33.1	0	0
C[C@H]1CCCCO[C@@H](CN(C)C(=O)Cc2ccccc2)[C@@H](C)CN([C@@H](C)CO)C(=O)c2cc(NC(=O)CCC(F)(F)F)ccc2O1	0	-	-	-	-
O=C(Nc1ccc(F)cc1)N1CCCCN2[C@H](CO)[C@@H](c3ccc(-c4cccc(F)c4)cc3)[C@@H]2C1	0	-	0	0	-
N/C(=N\OC(=O)c1cccc(Cl)c1)c1ccncc1	45	0	0	0	0
COC(=O)c1ccc(CNC(=O)/C=C/[C@H]2O[C@@H](n3cc(C)c(=O)[nH]c3=O)C[C@@H]2O)cc1	0	-	21	0	-
COc1ccc(S(=O)(=O)Nc2ccc3c(c2)C(=O)N([C@H](C)CO)C[C@@H](C)[C@H](CN(C)S(=O)(=O)c2ccccc2)OCCCC[C@@H](C)O3)cc1	0	-	19	0	-
Cc1ccc(S(=O)(=O)Nc2ccc3c(c2)C(=O)N([C@@H](C)CO)C[C@H](C)[C@@H](CN(C)Cc2ccc(C(F)(F)F)cc2)OCCCC[C@@H](C)O3)cc1	0	-	16.9	0	-
CCN(CC)C(C(=O)NC1CCCCC1)c1ccc(C)cc1 (stereo not drawn)	43.5	0	0	0	0
Cc1ccc(NC(=O)c2cccs2)cc1[N+](=O)[O-]	43.8	0	0	0	0
O=S(=O)(c1ccccc1)N1CCCCN2[C@H](C1)[C@H](c1ccc(C#CC3CCCC3)cc1)[C@@H]2CO	0	-	18.8	0	-
COc1ccc(C=NNC(=O)CN(C2=NS(=O)(=O)c3ccccc32)c2ccccc2)cc1OC	-	0	-	-	-
CC(C)c1ccc(NC(=O)COc2ccccc2)cc1	0	0	0	0	0
CCNC(=O)C[C@@H]1CC[C@@H]2[C@H](COc3ccc(NC(=O)C4CCOCC4)cc3C(=O)N2C)O1	0	-	0	0	-
C[C@@H]1CN([C@H](C)CO)S(=O)(=O)c2ccc(-c3cccc(C#N)c3)cc2O[C@H]1CN(C)C(=O)c1ccncc1	0	-	0	0	-
COCCCNc1nc2cc(OC)c(OC)cc2c2nc(-c3ccccc3)nn12	0	0	20.7	0	0

Screening results as filed in PubChem.
